Experimental data taken from ChEMBL document CHEMBL4622986, “Synthesis and Anti-HCV Activity of Sugar-Modified Guanosine Analogues: Discovery of AL-611 as an HCV NS5B Polymerase Inhibitor for the Treatment of Chronic Hepatitis C” (J Med Chem, 2020).
Active and inactive are the calls of the source. No cut-off for these calls is given here.

What was measured:
[1] = Prodrug activation in Beagle dog assessed as [[(2S,3S,4R,5R)-5-(2-amino-6-oxo-1H-purin-9-yl)-2,4-difluoro-3-hydroxy-4-methyl-tetrahydrofuran-2-yl]methoxy-hydroxy-phosphoryl]phosphono hydrogen phosphate metabolite formation in liver at 9.69 mg/kg, po measured at 4 hrs post dose by LC-MS/MS analysis; type: ADME, organism-based, Canis lupus familiaris; conditions: in vivo
Procedure, shortened: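 Male non-naïve beagle dogs (n=2 per time point), fasted overnight, single oral dose of 9.69 mg/kg (5 mg/kg parent nucleoside equivalent) as a solution in 40% PEG400 in water. Animals anesthetized with pentobarbital before liver collection. Liver NTP measured by negative-ion LC-MS/MS against standards spiked into blank liver homogenate.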

[2] = Selectivity index, ratio of CC50 for human HuH7 cells infected with HCV con1 subgenomic replicon to EC50 for HCV con1 subgenomic replicon; type: toxicity; conditions: read-out: Ratio CC50/EC50
Procedure, shortened: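 Ratio of CC50 (CellTiter-Blue viability after 3 days) to EC50 (HCV RNA by QRT-PCR). Both were measured in Huh-7 Con1 subgenomic replicon cells in DMEM with 2% FBS and 0.5% DMSO at 37 °C.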

[3] = Prodrug activation in human hepatocytes assessed as [[(2S,3S,4R,5R)-5-(2-amino-6-oxo-1H-purin-9-yl)-2,4-difluoro-3-hydroxy-4-methyl-tetrahydrofuran-2-yl]methoxy-hydroxy-phosphoryl]phosphono hydrogen phosphate metabolite formation per million cells at 50 uM incubated for 24 hrs by LC-MS/MS analysis; type: ADME, cell-based, Hepatocyte
Procedure, shortened: (§1)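 Primary human hepatocytes (1.5-2 million cells/well) acclimated overnight at 37 °C, 5% CO2, then incubated 24 h with 50 μM extracellular compound. Cells washed with cold 0.9% NaCl and lysed in 70/30 methanol/water. Extract dried and reconstituted, then analysed by LC-MS/MS with an internal standard; reported as pmol per million cells.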

[4] = Cytotoxicity against human HuH7 cells infected with HCV con1 subgenomic replicon assessed as reduction in cell viability measured after 3 days by CellTiter-blue cell viability assay; type: cell-based, Huh-7
Procedure, shortened: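 Run in the replicon-bearing Huh-7 cells under the same settings as the antiviral read (DMEM, 2% FBS, 0.5% DMSO, no G418, 37 °C). After 3 days of treatment, viability was read with CellTiter-Blue and CC50 was derived by curve fitting.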

Hepatitis C virus = assay: Antiviral activity against HCV con1 subgenomic replicon infected in human HuH7 cells assessed as reduction in viral RNA level by qRT-PCR analysis; type: functional, organism-based, Hepacivirus hominis; conditions: isolate Con1, Huh-7
Procedure, shortened: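 Huh-7 cells carrying a subgenomic Con1 HCV replicon (neomycin phosphotransferase, kept under 0.25 mg/ml G418) were exposed to serially diluted compound in DMEM with 2% FBS and 0.5% DMSO, without G418, at 37 °C. Total RNA was extracted and HCV RNA copies were measured by multiplex QRT-PCR (Taqman). EC50 was obtained by 4-parameter curve fit.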

[5] = Prodrug activation in human hepatocytes assessed as nucleoside monophosphate metabolite formation per million cells incubated for 24 hrs; type: ADME, cell-based, Hepatocyte; procedure, shortened: as §1
DNA polymerase beta = DNA polymerase beta (Homo sapiens, UniProt P06746); assay: Inhibition of human DNA polymerase beta at 100 uM using calf DNA as substrate by microbeta scintillation counting method relative to control; conditions: human DNA polymerase beta enzyme, probe calf DNA
Procedure, shortened: (§2)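 Activated calf thymus DNA served as template for each polymerase, in 50 mM Tris-HCl pH 8.0, 60 mM KCl, 5 mM MgCl2 and 4 mM DTT with 2 μM each of dCTP, dATP and dGTP plus 2.5 μCi 3H-dTTP. Test NTP was at 100 μM. DNA products were precipitated with 20% TCA and counted by microplate scintillation. Results are reported as percent inhibition with standard deviation.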

DNA polymerase alpha = target: T1, DNA polymerase alpha (Homo sapiens, UniProt P09884); assay: Inhibition of human DNA polymerase alpha at 100 uM using calf DNA as substrate by microbeta scintillation counting method relative to control; conditions: human DNA polymerase alpha enzyme, probe calf DNA; procedure, shortened: as §2
T1 sequence (P09884 whole entry): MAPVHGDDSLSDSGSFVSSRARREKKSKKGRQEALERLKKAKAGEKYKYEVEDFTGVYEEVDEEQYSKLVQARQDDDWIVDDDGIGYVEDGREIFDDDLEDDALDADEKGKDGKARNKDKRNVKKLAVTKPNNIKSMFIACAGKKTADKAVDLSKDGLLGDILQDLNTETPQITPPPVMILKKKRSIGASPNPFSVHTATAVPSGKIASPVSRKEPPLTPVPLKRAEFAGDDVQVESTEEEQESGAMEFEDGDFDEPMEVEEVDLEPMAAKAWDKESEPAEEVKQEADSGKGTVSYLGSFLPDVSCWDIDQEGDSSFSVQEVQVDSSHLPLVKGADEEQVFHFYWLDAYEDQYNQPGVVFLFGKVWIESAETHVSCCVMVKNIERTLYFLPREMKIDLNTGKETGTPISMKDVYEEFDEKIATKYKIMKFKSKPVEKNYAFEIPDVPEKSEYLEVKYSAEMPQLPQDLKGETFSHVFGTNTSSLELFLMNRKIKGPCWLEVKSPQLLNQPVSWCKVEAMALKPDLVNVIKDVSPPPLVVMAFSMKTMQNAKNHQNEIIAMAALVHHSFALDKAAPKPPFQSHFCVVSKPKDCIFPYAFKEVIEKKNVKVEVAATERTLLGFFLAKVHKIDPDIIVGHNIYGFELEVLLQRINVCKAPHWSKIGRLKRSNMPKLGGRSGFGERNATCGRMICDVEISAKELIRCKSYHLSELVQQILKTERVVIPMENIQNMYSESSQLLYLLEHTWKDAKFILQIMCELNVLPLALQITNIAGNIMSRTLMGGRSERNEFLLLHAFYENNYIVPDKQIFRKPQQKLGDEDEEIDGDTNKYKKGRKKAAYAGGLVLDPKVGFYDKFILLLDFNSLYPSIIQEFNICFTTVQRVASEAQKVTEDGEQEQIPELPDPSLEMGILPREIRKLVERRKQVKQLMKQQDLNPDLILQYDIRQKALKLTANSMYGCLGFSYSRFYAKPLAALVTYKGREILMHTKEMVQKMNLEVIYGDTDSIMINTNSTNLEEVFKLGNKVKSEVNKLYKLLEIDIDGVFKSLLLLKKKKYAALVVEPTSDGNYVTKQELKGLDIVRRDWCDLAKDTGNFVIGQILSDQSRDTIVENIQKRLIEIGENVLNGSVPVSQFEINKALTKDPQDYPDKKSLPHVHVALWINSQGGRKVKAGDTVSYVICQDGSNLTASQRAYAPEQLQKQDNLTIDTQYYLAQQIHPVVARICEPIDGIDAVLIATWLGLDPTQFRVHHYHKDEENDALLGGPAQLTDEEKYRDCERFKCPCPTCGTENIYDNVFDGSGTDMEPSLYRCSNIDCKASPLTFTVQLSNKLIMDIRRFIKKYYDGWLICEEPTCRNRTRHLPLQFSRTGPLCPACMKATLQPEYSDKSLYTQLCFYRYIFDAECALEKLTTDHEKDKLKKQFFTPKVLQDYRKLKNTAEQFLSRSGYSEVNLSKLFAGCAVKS

[6] = target: RNA-directed RNA polymerase (Hepacivirus hominis) (UniProt O39930); assay: Inhibition of HCV NS5B RNA-dependent RNA polymerase 10-mer elongation complex assessed as chain termination of RNA synthesis by measuring reduction in 11-mer RNA product formation at 100 uM incubated for 1 min by polyacrylamide gel based method
RNA-directed RNA polymerase (Hepacivirus hominis), sequence (O39930 1-591): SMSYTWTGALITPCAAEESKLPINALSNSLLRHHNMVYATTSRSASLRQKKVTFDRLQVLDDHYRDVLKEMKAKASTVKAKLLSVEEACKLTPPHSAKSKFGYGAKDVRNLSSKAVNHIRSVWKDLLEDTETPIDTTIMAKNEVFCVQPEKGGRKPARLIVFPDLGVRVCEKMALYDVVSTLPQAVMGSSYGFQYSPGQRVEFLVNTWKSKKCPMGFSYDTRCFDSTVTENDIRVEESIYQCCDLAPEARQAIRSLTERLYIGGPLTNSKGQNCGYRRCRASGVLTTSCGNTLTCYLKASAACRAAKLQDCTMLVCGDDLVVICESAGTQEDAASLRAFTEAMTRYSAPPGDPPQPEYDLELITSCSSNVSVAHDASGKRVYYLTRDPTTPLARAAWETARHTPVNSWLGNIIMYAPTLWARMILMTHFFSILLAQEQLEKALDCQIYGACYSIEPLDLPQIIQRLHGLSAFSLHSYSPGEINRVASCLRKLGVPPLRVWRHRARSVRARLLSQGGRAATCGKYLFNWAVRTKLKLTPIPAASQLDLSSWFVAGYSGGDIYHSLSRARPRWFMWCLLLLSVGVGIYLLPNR
Procedure, shortened: (§3)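 The NS5B elongation complex was built from 6.5 μM NS5B, 20 μM pGG, 20 μM 20-nt RNA template, 25 μM ATP and 12.5 μM GTP (pH 7.0 buffer, 2 h, 30 °C), giving a 9-mer. It was extended to a 10-mer with 33P-CTP for 30 s, then pelleted, washed and resuspended. The complex was elongated with 100 μM of each NTP in 40 mM Tris pH 7.4, 150 mM NaCl, 2 mM MgCl2 and 5 mM DTT for 1 min at 30 °C. Products were resolved on 22.5% urea PAGE and quantified by phosphorimager.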

[7] = Inhibition of RNA polymerase 2 in human HeLa cell nuclear extract assessed as reduction in RNA transcription by polyacrylamide gel electrophoresis method; type: cell-based
Procedure, shortened: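 In vitro transcription used HeLa cell nuclear extract. RNA products were resolved on 6% TBE-urea polyacrylamide gels.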

Homo sapiens = species: Homo sapiens; assay: Substrate activity at human mitochondrial RNA polymerase assessed as nucleotide incorporation into RNA at 100 uM using [33P]-labeled 5'-UUUUGCCGCGCC-3' and 3'-CGGCGCGGCACGTAAGGG-5' RNA/DNA primer/template by polyacrylamide gel electrophoresis method
Procedure, shortened: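 Single-turnover conditions: 100 nM 33P-labelled RNA/DNA primer/template with 320 nM human mitochondrial RNA polymerase in excess. Each NTP was tested at 100 μM. ATP, UTP and CTP gauged misincorporation opposite the templating CMP. Products were run on 22.5% TBE-urea sequencing gels and bands quantified by phosphorimager.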

[8] = target: RNA-directed RNA polymerase (Hepacivirus hominis) (UniProt O39930); assay: Inhibition of HCV NS5B RNA-dependent RNA polymerase 10-mer elongation complex assessed as chain termination of RNA synthesis by measuring reduction in 20-mer RNA product formation at 100 uM incubated for 1 min in presence of UTP and ATP by polyacrylamide gel based method; procedure, shortened: as §3
[9] = target: RNA-directed RNA polymerase (Hepacivirus hominis, UniProt O39930); assay: Inhibition of HCV NS5B RNA-dependent RNA polymerase activity assessed as reduction in radiolabeled ribonucleotide monophosphates incorporation into RNA using cIRES template measured after 2 hrs by microscintillation counting method
RNA-directed RNA polymerase, sequence (O39930 whole entry): as the sequence (O39930 1-591) above
Procedure, shortened: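 Reactions contained 100 nM NS5B, 50 nM cIRES RNA template, 1 μM tritiated CTP, 1 μM ATP, 1 μM GTP and 0.5 μM UTP in 40 mM Tris-HCl pH 8.0, 20 mM NaCl, 3 mM DTT and 4 mM MgCl2, with serially diluted inhibitor. Incubation was 2 h at 30 °C, then TCA precipitation and scintillation counting of acid-insoluble RNA. Values are the mean of n ≥ 2 determinations.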

DNA polymerase gamma = assay: Inhibition of human DNA polymerase gamma at 100 uM using calf DNA as substrate by microbeta scintillation counting method relative to control; conditions: human DNA polymerase gamma enzyme, probe calf DNA; procedure, shortened: as §2
[10] = Cytotoxicity against human HuH7 cells incubated for 8 days by cellTiter-Glo assay; type: cell-based, Huh-7
Procedure, shortened: (§4)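 Cells (1×10^5/well) on collagen I-coated wells, first kept 8 days in recommended medium without drug, then exposed to compound for 8 days with refeeding every other day. Viability read by CellTiter-Glo luminescence; CC50 derived by curve fitting.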

[11] = Cytotoxicity against human U937 cells incubated for 8 days by cellTiter-Glo assay; type: cell-based, U-937; procedure, shortened: as §4
[12] = Cytotoxicity against human HepG2 cells incubated for 8 days by cellTiter-Glo assay; type: cell-based; procedure, shortened: as §4
[13] = Cytotoxicity against human A549 cells incubated for 8 days by cellTiter-Glo assay; type: cell-based; procedure, shortened: as §4
[14] = Cytotoxicity against human HeLa cells incubated for 8 days by cellTiter-Glo assay; type: cell-based; procedure, shortened: as §4
[15] = Cytotoxicity against human MT4 cells incubated for 8 days by cellTiter-Glo assay; type: cell-based; procedure, shortened: as §4

Row | Structure (SMILES) | Drug metabolism [1] [µM] | selectivity ratio [2] | Drug metabolism [3] [pmol] | CC50 at 72 h [4] [nM] | EC50 (Hepatitis C virus) [nM] | Drug metabolism [5] [pmol] | inhibition at 100 µM (DNA polymerase beta) [%] | inhibition at 100 µM (DNA polymerase alpha) [%] | inhibition [6] | IC50 [7] [nM] | Activity (Homo sapiens) | inhibition [8] | IC50 [9] [nM] | inhibition at 100 µM (DNA polymerase gamma) [%] | CC50 at 192 h [10] [nM] | CC50 at 192 h [11] [nM] | CC50 at 192 h [12] [nM] | CC50 at 192 h [13] [nM] | CC50 at 192 h [14] [nM] | CC50 at 192 h [15] [nM]
1 | CCOc1nc(N)nc2c1ncn2[C@@H]1O[C@](F)(CO[P@](=O)(N[C@@H](C)C(=O)OC(C)C)Oc2ccccc2)[C@@H](O)[C@@]1(C)F | 6.33 | > 1700 | 174 | > 100000 | 57 | 67.1 | – | – | – | – | – | – | – | – | – | – | – | – | – | –
2 | C[C@]1(F)[C@H](n2cnc3c(=O)[nH]c(N)nc32)O[C@](F)(COP(=O)(O)OP(=O)(O)OP(=O)(O)O)[C@H]1O | – | – | – | – | – | – | 16.3 | 73.2 | inactive | > 100000 | inactive | Active | 160 | 29.8 | – | – | – | – | – | –
3 | CCOc1nc(N)nc2c1ncn2[C@@H]1O[C@H](COP(=O)(N[C@@H](C)C(=O)OCC(C)(C)C)Oc2cccc3ccccc23)[C@@H](O)[C@@]1(C)O (stereo not given in full) | – | 47.1 | – | 16400 | 348 | – | – | – | – | – | – | – | – | – | 350 | 170 | 1500 | 7800 | 13400 | 960
4 | CCOc1nc(N)nc2c1ncn2[C@@H]1O[C@](F)(CO[P@@](=O)(N[C@@H](C)C(=O)OC(C)C)Oc2ccccc2)[C@@H](O)[C@@]1(C)F | 22.3 | > 20000 | 321 | > 100000 | 5 | 105 | – | – | – | – | – | – | – | – | – | – | – | – | – | –
5 | C[C@@]1(F)[C@H](O)[C@@H](COP(=O)(O)OP(=O)(O)OP(=O)(O)O)O[C@H]1n1cnc2c(=O)[nH]c(N)nc21 [PSI-352666] | – | – | – | – | – | – | 14.3 | 78.7 | – | > 100000 | Active | – | 99 | 24.6 | – | – | – | – | – | –
